The source of these data is ChEMBL document CHEMBL4321800, “Synthesis, Identification, and Structure-Activity Relationship Analysis of GATA4 and NKX2-5 Protein-Protein Interaction Modulators” (J Med Chem, 2019).

Common to all, as to type: cell-based
Data set [1] concerns the target Homeobox protein Nkx-2.5 (Mus musculus) (UniProt P42582). Description: Enhancement of mouse NKX2-5 expressed in Chlorocebus aethiops COS1 cells harboring 3xHA reporter gene assessed as protein-induced transcriptional activity at 10 uM after 24 hrs by luciferase reporter gene assay relative to control. The method in brief: (§1)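 COS-1 cells seeded 14 000/well and grown overnight. Transfection for 6 h in serum- and antibiotic-free medium with pGL3-3xHA reporter (100 ng/well) and pMT2-NKX2-5 (25 ng/well), Fugene 6 1:3. Compound or 0.1% DMSO vehicle for 24 h, then luciferase luminescence. Triplicate wells with Grubbs outlier removal, % of control.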

Data set [2] shares this target. Description: Inhibition of mouse NKX2-5 expressed in Chlorocebus aethiops COS1 cells harboring 3xHA reporter gene assessed as protein-induced transcriptional activity at 10 uM after 24 hrs by luciferase reporter gene assay relative to control. Set-up: scale not given: the % may be the effect or the level left. The gist of the method: as §1
Data set [3] has as its target T1, GATA4/NKX2-5 (Mus musculus) (UniProt Q08369+P42582). Description: Modulation of mouse GATA4/mouse NKX2-5 protein-protein interaction expressed in Chlorocebus aethiops COS1 cells harboring 3xHA reporter gene assessed as transcriptional synergy at 10 uM after 24 hrs by luciferase reporter gene assay relative to control. The method in brief:
(§2)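 COS-1 cells seeded 14 000/well, grown overnight, then transfected for 6 h in serum- and antibiotic-free medium with pGL3-3xHA reporter (three NKX2-5 sites, 100 ng/well) plus pMT2-GATA4 and pMT2-NKX2-5 (total 50 ng/well), Fugene 6 at 1:3 DNA/reagent. Compound or 0.1% DMSO vehicle for 24 h, then luminescence read. Triplicates, Grubbs outliers removed, expressed as % of control.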

The target of data set [4] is T1, GATA4/NKX2-5 (Mus musculus). Description: Inhibition of mouse GATA4/mouse NKX2-5 protein-protein interaction expressed in Chlorocebus aethiops COS1 cells harboring 3xHA reporter gene assessed as transcriptional synergy at 10 uM after 24 hrs by luciferase reporter gene assay relative to control. Also on record: scale not given: the % may be the effect or the level left. The gist of the method: as §2

Data set [5] concerns the target Transcription factor GATA-4 (Mus musculus) (UniProt Q08369). Kind of data set: Inhibition of mouse GATA4 expressed in Chlorocebus aethiops COS1 cells harboring NP-112 reporter gene assessed as BNP promoter-driven transcriptional activity at 10 uM after 24 hrs by luciferase reporter gene assay relative to control. Also on record: scale not given: the % may be the effect or the level left. The gist of the method: (§3)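 GATA reporter assay: COS-1 cells (14 000/well, overnight) transfected 6 h serum/antibiotic-free with NP-112 reporter (tandem GATA sites plus rat BNP minimal promoter, 100 ng/well) and pMT2-GATA4 (25 ng/well), Fugene 6 1:3. Treated 24 h with compound or 0.1% DMSO. Luminescence read; triplicates, Grubbs outliers removed, % of control.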

In data set [6] the test system is COS-1. Kind of data set: Induction of necrosis in Chlorocebus aethiops COS1 cells assessed as LDH release at 1 to 30 uM after 24 hrs by LDH assay relative to control. Conditions: cos-1, 24 h. The gist of the method: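 COS-1 cells in DMEM with 10% FBS at 37 °C, 5% CO₂, plated 10 000/well and exposed next day to 1–30 μM for 24 h. Medium samples mixed with NAD, iodonitrotetrazolium, lactate and phenazine methosulfate in 0.2 M Tris-HCl pH 8.2, 30 min at room temperature. Stopped with acetic acid, A490 read and normalized to maximal and spontaneous release.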

In data set [7] the target is Transcription factor GATA-4 (Mus musculus) (UniProt Q08369). Kind of data set: Enhancement of mouse GATA4 expressed in Chlorocebus aethiops COS1 cells harboring NP-112 reporter gene assessed as BNP promoter-driven transcriptional activity at 10 uM after 24 hrs by luciferase reporter gene assay relative to control. The method in brief:
as §3

Data set [8] deals with Homeobox protein Nkx-2.5 (Mus musculus) (UniProt P42582). Description: Modulation of mouse NKX2-5 expressed in Chlorocebus aethiops COS1 cells harboring 3xHA reporter gene assessed as protein-induced transcriptional activity at 10 uM after 24 hrs by luciferase reporter gene assay relative to control. The gist of the method:
as §1

The target in data set [9] is Transcription factor GATA-4 (Mus musculus) (UniProt Q08369). Kind of data set: Modulation of mouse GATA4 expressed in Chlorocebus aethiops COS1 cells harboring NP-112 reporter gene assessed as BNP promoter-driven transcriptional activity at 10 uM after 24 hrs by luciferase reporter gene assay relative to control. The gist of the method: as §3
Data set [10] deals with T1, GATA4/NKX2-5 (Mus musculus). Description: Enhancement of mouse GATA4/mouse NKX2-5 protein-protein interaction expressed in Chlorocebus aethiops COS1 cells harboring 3xHA reporter gene assessed as transcriptional synergy at 10 uM after 24 hrs by luciferase reporter gene assay relative to control. The gist of the method: as §2

Some results are limits rather than exact numbers.

Chain of Homeobox protein Nkx-2.5 (Mus musculus) (P42582 whole entry): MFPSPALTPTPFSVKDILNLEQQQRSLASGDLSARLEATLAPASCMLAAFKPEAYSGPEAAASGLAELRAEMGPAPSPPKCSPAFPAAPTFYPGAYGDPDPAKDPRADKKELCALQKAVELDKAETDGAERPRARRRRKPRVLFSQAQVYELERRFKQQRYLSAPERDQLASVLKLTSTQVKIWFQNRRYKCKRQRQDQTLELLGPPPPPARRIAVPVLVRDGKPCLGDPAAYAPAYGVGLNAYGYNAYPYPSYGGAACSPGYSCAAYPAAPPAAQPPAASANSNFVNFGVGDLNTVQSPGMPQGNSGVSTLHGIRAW
Chain of Transcription factor GATA-4 (Mus musculus) (Q08369 whole entry): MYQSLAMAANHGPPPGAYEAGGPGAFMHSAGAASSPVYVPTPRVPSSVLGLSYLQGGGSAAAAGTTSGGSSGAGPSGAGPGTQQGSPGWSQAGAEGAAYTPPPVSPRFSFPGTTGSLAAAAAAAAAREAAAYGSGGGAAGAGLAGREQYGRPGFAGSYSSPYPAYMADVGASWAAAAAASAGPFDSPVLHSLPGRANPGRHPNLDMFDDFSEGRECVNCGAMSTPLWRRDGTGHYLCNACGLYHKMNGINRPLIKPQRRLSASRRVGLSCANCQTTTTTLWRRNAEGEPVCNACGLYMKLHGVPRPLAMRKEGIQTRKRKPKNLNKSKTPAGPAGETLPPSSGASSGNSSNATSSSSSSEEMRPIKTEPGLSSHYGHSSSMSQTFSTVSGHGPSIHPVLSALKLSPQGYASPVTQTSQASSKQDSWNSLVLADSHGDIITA

For `CCN(CC)c1ccc(-n2c(=O)c3c(C)onc3c3ccccc32)cc1`, the Activity in [1] was determined as 110%.

Consider `CCN(CC)c1ccc(NC(=O)c2csc([N+](=O)[O-])c2)cc1`, for which the Activity was 26% in data set [2]; 25% in data set [3]; 25% in data set [4]; 23% in data set [5]; below 8% in data set [6].

`CN(C)c1ccc(/N=C/c2c[nH]nc2-c2ccc(F)cc2)cc1`: the Activity in data set [1] stood at 140%; in data set [7], 120%.

`C=CCN(Cc1ccc(N(CC)CC)cc1)c1c(-c2ccccc2)noc1C`: the Activity in data set [3] is 53%; in [8], 73%; in data set [9], 80%; in data set [6], below 8%.

For the molecule `CC(C)c1ccc(NC(=O)c2noc3c2CCc2sccc2-3)cc1`, the Activity amounted to 130% in [10] and 120% in data set [7].

For the molecule `CCN(CC)c1ccc(NC(=O)c2c(C)noc2-c2cc(C)on2)cc1`, the Activity in [3] is 78%; in data set [8], 84%; in [9], 100%; in data set [6], below 8%.

Regarding `Cc1onc(-c2ccccc2)c1C(=O)Nc1ccc(C(=O)OCCCC#N)cc1`, the Activity in [3] turned out to be 98%; in data set [8] it was 97%; in data set [7] it was 110%.

Turning to `Cc1onc(-c2ccccc2)c1C(=O)Nc1ccc(C#C[Si](C)(C)C)cc1`, the Activity in [3] was 69%; in data set [8], 75%; in data set [9], 93%; in [6] it was below 8%.

As to `CCN(c1ccc(NC(=O)c2c(-c3ccccc3)noc2C)cc1)C(C)C`, the Activity in data set [2] was 34%; in data set [3], 41%; in data set [9], 75%; in data set [6], below 8%.

Consider `CCN(CC)c1ccc(NC(=O)c2cnoc2-c2ccccc2)cc1`, for which the Activity in data set [3] is 47%; in data set [8], 50%; in data set [9] it was 62%; in data set [6], below 8%.

Turning to `Cc1onc(-c2ccccc2)c1C(=O)Nc1ccc(C(=O)OCCC#N)cc1`, the Activity in [1] was determined as 130%.

Turning to `CCN(CC)c1ccc(NC(=O)c2cnc(SC)n2-c2ccc(F)cc2)cc1`, the Activity in [3] is 52%; in data set [8], 65%; in data set [5] it was 45%; in data set [6] it was below 8%.

Consider `Cc1cc(-c2onc(C)c2C(=O)Nc2ccc3oc(-c4ccccc4)cc(=O)c3c2)no1`, for which the Activity in data set [1] stood at 110%; in [7], 120%.

Turning to `CCC(OC)c1ccc(OCc2c(-c3ccccc3)noc2C)cc1` (racemic), the Activity was 43% in data set [3], 67% in [8], 78% in data set [9] and below 8% in data set [6].

As to `CCN(CC)c1ccc(CNc2c(-c3ccccc3)noc2C)cc1`, the Activity in data set [3] was 91%; in data set [8], 89%; in data set [9], 77%; in data set [6], below 8%.

As to `Cc1onc(-c2ccccc2)c1COc1ccc(C(=O)O)cc1`, the Activity in data set [10] was found to be 120%.

`Cc1onc(-c2ccccc2)c1C(=O)Nc1ccc(C(=O)OCCCCC#N)cc1`: the Activity was found to be 90% in data set [3], 100% in data set [9] and 150% in data set [1].

As to `CCN(CC)c1ccc(NC(=O)c2snnc2-c2ccccc2)cc1`, the Activity is 41% in [3], 49% in [8], 52% in data set [9] and below 8% in data set [6].

`CCN(CC)c1ccc(NC(=O)c2c(-c3ccncc3)noc2C)cc1`: the Activity in data set [3] was 61%; in data set [8], 61%; in data set [9] it was 79%; in data set [6] it was below 8%.

As for `CCN(CC)c1ccc(NC(=O)c2c(-c3ccccc3)nnn2CCc2ccccc2)cc1`, the Activity in data set [2] was 34%; in [5] it was 38%; in data set [6] it was below 8%.

Consider `Cc1onc(-c2ccccc2)c1C(=O)Nc1nc(C(C)(C)C)cs1`, for which the Activity in data set [3] stood at 110%; in [8] it was 96%; in [9], 110%.

For `CC(=O)c1ccc(NC(=O)c2cc(-c3ccco3)on2)cc1`, the Activity in data set [10] turned out to be 130%.

For the molecule `C#CC[N+](CC)(CC)c1ccc(NC(=O)c2c(-c3ccccc3)noc2C)cc1`, the Activity in data set [1] stood at 120%.

For the molecule `CCN(CC)c1ccc(NC(=O)c2cc(C)oc2-c2cc(C)on2)cc1`, the Activity in data set [3] is 100%; in [8] it was 110%; in data set [7], 140%.

On to `CCN(CC)c1ccc(NC(=O)c2c(-c3ccsc3)noc2C)cc1`, for which the Activity in data set [3] was 66%; in [8], 84%; in data set [9], 71%; in data set [6] it was below 8%.

For the molecule `CCN(CC)c1ccc(NC(=O)c2c(-c3ccoc3)noc2C)cc1`, the Activity in data set [3] was 110%; in [8], 110%; in [9], 99%.

On to `Cc1onc(-c2ccccc2)c1C(=O)Nc1ccc2oc(-c3ccccc3)cc(=O)c2c1`, for which the Activity in [3] is 31%; in data set [8] it was 53%; in [9], 66%; in [6], below 8%.

Take `CCN(CC)c1ccc(NC(=O)c2cn(C)nc2-c2cc(C)on2)cc1`: the Activity in data set [3] came to 99%; in [8], 93%; in data set [7] it was 130%.

In the case of `Cc1onc(-c2ccccc2)c1NC(=O)c1ccc(N2CCN(C)CC2)cc1`, the Activity in data set [10] was determined as 120%.

For `CCc1noc(C)c1C(=O)Nc1ccc(N(CC)CC)cc1`, the Activity in data set [3] came to 100%; in data set [1], 160%; in data set [7] it was 140%.

Consider `Cc1onc(-c2ccccc2)c1COc1ccc(C(=O)OCCCC#N)cc1`, for which the Activity was determined as 52% in [3], 52% in data set [8] and 71% in data set [9].

On to `CCN(c1ccc(NC(=O)c2c(C)noc2-c2snnc2C)cc1)C(C)C`, for which the Activity in data set [4] is 19%.

On to `CCN(CC)c1ccc(NC(=O)c2c(-c3ccc(F)cc3)noc2C)cc1`, for which the Activity in data set [3] is 44%; in data set [8], 47%; in data set [9], 79%; in [6] it was below 8%.

For the molecule `Cc1onc(-c2ccccc2)c1C(=O)Nc1ccc(-c2ccccc2)cc1`, the figures for the Activity in data set [3], in data set [8] and in data set [9] were 110%, 97% and 110%, respectively.

Take `CCN(c1ccc(NC(=O)c2c(C)noc2-c2cc(C)on2)cc1)C(C)C`: in data set [7], the Activity is 120%.

Consider `CCC(C)NC(=O)c1cc(-c2ccco2)on1` (stereo unspecified), for which the Activity in [10] was determined as 140%.

`CCC(=O)c1ccc(OCc2c(-c3ccccc3)noc2C)cc1`: the Activity came to 76% in data set [3], 80% in data set [8] and 78% in [9].

For the molecule `CCN(CC)c1ccc(NC(=O)c2cn(C)cc2-c2cc(C)on2)cc1`, the Activity in data set [3], in data set [9] and in data set [1] was 110% throughout.

Take `CCN(CC)c1ccc(NC(=O)c2csc3nnsc23)cc1`: in [10], the Activity amounted to 130%.

For the molecule `CCN(CC)c1ccc(NC(=O)c2c(-c3ccc(C)s3)noc2C)cc1`, the Activity came to 100% in data set [3], 88% in data set [8] and 92% in data set [9].

Take `CCN(CC)c1ccc(CN(C(=O)C(F)(F)F)c2c(-c3ccccc3)noc2C)cc1`: the Activity in data set [3] was 52%; in data set [8], 71%; in data set [9] it was 72%; in data set [6], below 8%.

Take `Cc1onc(-c2ccccc2)c1C(=O)N(C)c1ccc(C(=O)O)cc1`: in [10], the Activity was determined as 130%.

In the case of `CCN(CC)c1ccc(NC(=O)c2cnoc2C2CC2)cc1`, in [10], the Activity was 140%.

For `CCN(CC)c1ccc(NC(=O)c2cc(C)sc2-c2cc(C)on2)cc1`, the Activity was found to be 85% in [3], 96% in data set [8] and 97% in data set [9].
